High-throughput results: PubChem, several laboratories
Tb hexokinase: blocks Trypanosoma brucei hexokinase 1 activity; inhibition, % at 10 µM; recombinant TbHK1, G6PDH-coupled NADH A340; 220,000 tested, 0.11% active;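 active = inhibition of 50% or more in the single-dose primary screen; inactive = inhibition below 50%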
RanGTP-Impb inh: inhibitors of RanGTP-importin-beta interaction, primary screen, biochemical, FRET, CFP-Ran, YFP-importin-beta, homogeneous. cell-free CFP-Ran/YFP-importin-beta FRET ratio. AID 2216. inhibition, % (concentration not given with the values). 300,000 tested, 1.1% active;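 active = more than half of the replicate wells show a fall in the fluorescence ratio signal beyond about 16%, limit read from the data, passing the limit was not always enough; inconclusive = exactly half of the replicate wells pass the set limit; inactive = fewer than half of replicates pass the limit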
Runt-CBFb FRET: blocks binding of human RUNX1 Runt domain to CBFb; inhibition, % at 20 µM; Cerulean-Runt/Venus-CBFb FRET ratio 530/480, 1 h; Q01196+Q13951; 220,000 tested, 0.46% active;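 active = inhibition over about 50% at 20 µM in the single-dose screen, limit read from the data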
Target sequence (Q01196 whole entry, looked up, the tested form may be a part): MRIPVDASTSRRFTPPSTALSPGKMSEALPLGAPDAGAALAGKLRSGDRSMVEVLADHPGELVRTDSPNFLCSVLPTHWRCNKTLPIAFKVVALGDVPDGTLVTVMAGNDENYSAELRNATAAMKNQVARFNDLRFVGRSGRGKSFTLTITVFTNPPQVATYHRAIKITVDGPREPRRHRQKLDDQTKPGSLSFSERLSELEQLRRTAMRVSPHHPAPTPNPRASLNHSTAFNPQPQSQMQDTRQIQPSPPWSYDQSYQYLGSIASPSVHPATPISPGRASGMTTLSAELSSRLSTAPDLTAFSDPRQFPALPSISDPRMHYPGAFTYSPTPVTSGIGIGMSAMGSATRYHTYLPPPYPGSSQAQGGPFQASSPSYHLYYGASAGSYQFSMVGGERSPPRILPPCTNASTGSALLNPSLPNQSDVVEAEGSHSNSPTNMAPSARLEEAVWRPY
Target sequence (Q13951 whole entry, looked up, the tested form may be a part): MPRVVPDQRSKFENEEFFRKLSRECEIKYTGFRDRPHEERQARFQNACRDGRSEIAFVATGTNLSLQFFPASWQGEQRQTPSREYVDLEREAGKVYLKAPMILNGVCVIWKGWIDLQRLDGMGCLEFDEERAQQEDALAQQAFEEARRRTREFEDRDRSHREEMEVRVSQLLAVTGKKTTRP
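test system = Cerulean-tagged RUNX1 Runt domain (FRET donor) fusion protein | reagent = Venus-CBFb binding partner, 100 nM | incubation = protein complex preformed 1 h, compound exposure 1 h, room temperature, dark | detection = FRET fluorescence | read-out basis = loss of energy transfer signal | controls = 5 µM unlabeled CBFb as full-inhibition high control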
Runt-SMMHC FRET: blocks binding of human RUNX1 Runt domain to CBFb-SMMHC. Cerulean-Runt/Venus-CBFb-SMMHC FRET ratio 530/480, 1 h. inhibition, % at 20 µM. 220,000 tested, 0.74% active;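 active = mean inhibition across duplicate retests at 20 µM reaching about 50%, limit read from the data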;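 also: inhibitors lower the FRET ratio by blocking Runt binding to CBFb-SMMHC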
Hck-Nef inh: human Hck-Nef kinase inhibition; Recombinant Hck-YEEI plus Nef, Z-Lyte FRET kinase assay; inhibition, % at 20 µM; 220,000 tested, 0.68% active;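 active = Hck-Nef kinase inhibition above about 50%, limit read from the data; inactive = inhibition below that limit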
Of the large screens only hits and unclear results are named; the others gave an inactive call. A selection: hits, their analogues and other compounds. The true share with any hit is near 1.9%.

CCS(=O)(=O)C1=NN2C(=N)/C(=C\c3ccc(SCc4ccco4)o3)C(=O)N=C2S1	RanGTP-Impb inh inconclusive, Hck-Nef inh 63.5
CCOc1cc(/C=C(/C#N)c2nc3ccccc3[nH]2)ccc1OCc1ccc(C(=O)O)o1	Hck-Nef inh 64
Nc1c(C(=O)NC2CCCC2)c2nc3ccccc3nc2n1N	RanGTP-Impb inh 39.0
Cc1cccc(N(C)S(=O)(=O)c2nnc(NC(=O)c3ccco3)s2)c1	RanGTP-Impb inh 175.8 (no result: Tb hexokinase, Runt-CBFb FRET, Runt-SMMHC FRET, Hck-Nef inh)
Cc1cc(NCCCn2ccnc2)n2c(nc3ccccc32)c1C#N	RanGTP-Impb inh 19, Hck-Nef inh 64
COc1ccc2cc(C(N)=O)/c(=N\NC(=O)c3ccccc3)oc2c1	none (no result: Tb hexokinase, Runt-CBFb FRET, Runt-SMMHC FRET, Hck-Nef inh)
CCCC(=O)Nc1ccc(Cl)c(NC(=O)c2cccnc2)c1	none
COc1ccc(-c2cc(C(=O)OC3CCOC3=O)c3ccccc3n2)cc1 (stereo not drawn)	none
c1ccc(-c2nnc(SCC3CCCO3)nc2-c2ccccc2)cc1 (stereo not drawn)	RanGTP-Impb inh 26.4
Cc1cc(C)cc(Oc2nc3ccccn3c(=O)c2/C=C(\C#N)C(=O)NC2CCS(=O)(=O)C2)c1 (stereo not drawn)	RanGTP-Impb inh inconclusive, Runt-CBFb FRET 88.1, Runt-SMMHC FRET 60.2
COC(=O)C1=CN(Cc2ccc(F)cc2)C=C(C(=O)OC)C1c1ccc(O)c(OC)c1	none (no result: Tb hexokinase, Runt-CBFb FRET, Runt-SMMHC FRET, Hck-Nef inh)
Cc1ccccc1NC(=O)CN1C(=O)S/C(=C\c2ccc(-c3cc(C(=O)O)ccc3C)o2)C1=O	none
COC(=O)C1=CN(Cc2cccs2)C=C(C(=O)OC)C1c1cccc(Cl)c1	Runt-SMMHC FRET 85.0, Hck-Nef inh 59.4
COc1ccc(NC(=O)N2CCN(C(=O)Nc3ccc(OC)cc3)CC2)cc1	none
Cc1cc(C)c2c(n1)nn1c(NCCOCCO)cc(C)nc21	RanGTP-Impb inh 38, Runt-SMMHC FRET 72, Hck-Nef inh 51
COCCCNC(=O)c1cc(C(=O)c2c(-c3c(Cl)cccc3Cl)noc2C)c[nH]1	none
CC(CN1CCCCC1)NC(=O)c1cccs1 (stereo not drawn)	none (no result: Tb hexokinase, Runt-CBFb FRET, Runt-SMMHC FRET, Hck-Nef inh)
N#CC1=C(N)N2C(=C(C#N)C1c1ccc(Br)cc1)Nc1ccccc12 (stereo not drawn)	RanGTP-Impb inh 23.4, Runt-SMMHC FRET 60.1
Cc1ccc2nc3c(cc(C#N)c(=O)n3CCN3CCOCC3)c(=O)n2c1	Runt-CBFb FRET 146, Runt-SMMHC FRET 63 (no result: Tb hexokinase, RanGTP-Impb inh, Hck-Nef inh)
COCCn1c(N)c(C(=O)Nc2sc3c(c2C(=O)OC)CCCC3)c2nc3ccccc3nc21	Runt-CBFb FRET 86.7
CCCCc1c(C)c(C#N)c2nc3ccccc3n2c1NCCN(C)C	none (no result: Tb hexokinase, Runt-CBFb FRET, Runt-SMMHC FRET, Hck-Nef inh)
O=C(CCNC(=O)Cn1ccc2ccccc2c1=O)NCCCN1CCN(c2ccc(F)cc2)CC1	none (no result: Runt-CBFb FRET)
CCOC(=O)/C(=C/C=C1\Sc2ccccc2N1CC)C(C)=O	none
CC12CCC(=O)N1c1c(sc3nc(N4CCOCC4)c4c(c13)CCCC4)C(=O)N2 (stereo not drawn)	Runt-SMMHC FRET 96, Hck-Nef inh 61
Cn1cc(Br)c(C(=O)Nc2sc3c(c2C(N)=O)CCC3)n1	none
CCOC(=O)Cn1cc(/C=N/N2C(=O)C3C4C=CC(C4)C3C2=O)c2ccccc21 (stereo not drawn)	none
COC(=O)c1c(NC(=O)C2(C)Cc3ccccc3C(=O)O2)sc2c1CCCC2 (stereo not drawn)	none
COCCOC(=O)c1cc(C(=O)c2cc(F)ccc2O)coc1=N	RanGTP-Impb inh 31.5, Runt-SMMHC FRET 119.8
c1ccn2c(c1)nc1c2nc2ccccn21	Runt-SMMHC FRET 71.5, Hck-Nef inh 66.0
Cc1cccc(N2C(=O)C(O)=C(C(=O)c3cccs3)C2c2ccc(Cl)cc2)n1 (stereo not drawn)	none
CCOC(=O)Nc1c2ccccc2nc2ccccc12	RanGTP-Impb inh 131.2, Runt-CBFb FRET 64.8, Runt-SMMHC FRET 82.1
O=C(CN(CCc1ccccc1)Cc1ccccc1)Oc1ccccc1P(=O)(O)O	none (no result: Tb hexokinase, Runt-CBFb FRET, Runt-SMMHC FRET, Hck-Nef inh)
CCCc1cc(NCCCO)n2c(nc3ccccc32)c1C#N	RanGTP-Impb inh 30, Hck-Nef inh 194
c1ccc(-c2cn3nc4c(nc3n2)CCCC4)cc1	RanGTP-Impb inh 83
CCN1CC2=C(OC(N)=C(C#N)C2c2ccccc2)/C(=C\c2ccccc2)C1 (stereo not drawn)	RanGTP-Impb inh 20.7
Cc1nc2ccccc2c(=O)n1CCCN1CCOCC1	none
Cc1ccccc1CSCC(Nc1ccc(C(=O)O)cc1[N+](=O)[O-])C(=O)O (stereo not drawn)	none
COCCn1c(C)cc(C(=O)CSc2nc(C)cc(C)c2C#N)c1C	Runt-SMMHC FRET 58
Cc1sc2nc3ccc(NCc4ccco4)nn3c(=O)c2c1C	Runt-SMMHC FRET 60.4
